This is an account of results in article PMC5955861 (Oncogene, 2018).

SMILES strings stand for the structures. Read-outs that look alike come from different tables or passages of the source.

For assay [1], the system named is THP-1 AML cells. Kind of assay: disseminated AML xenograft efficacy study. The assay is classed as in vivo, CIEA-NOG mice. The following applies: decitabine twice per week, 0.5 mg/kg i.p.
Assay [2] has as its system p-Ser2 POL-II in MV-4-11B cells. Kind of assay: p-Ser2 POL-II custom MSD assay. The format is cell-based. The following applies: 5 µM LDC000067, 2 h. In a few lines:
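MV-4-11B cells were treated for 2 h with single agents or their combination. Phospho-Ser2 RNA Pol II was quantified with a custom Meso Scale Discovery multi-array assay.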

Assay [3] relates to MV-4-11B. Kind of assay: alamarBlue cell proliferation assay. The assay is classed as cell-based, human. Conditions: MV-4-11B cells. The procedure, abridged:
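Cell lines from ATCC or DSMZ were cultured per supplier's instructions and STR-authenticated. MV-4-11B is a clone of MV-4-11 carrying heterozygous TP53 c.742C>T (p.R248W). Cells were exposed to test compound in 96-well format, and viability was read after incubation with alamarBlue.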
On the technique in general: The colour change of resazurin is a common sign of viable cells or microbes.

On to `Nc1ncn([C@H]2C[C@H](O)[C@@H](CO)O2)c(=O)n1` [decitabine, reference compound], for which the survival prolongation in assay [1] is listed as 26 days.

On to `COc1ccccc1-c1cc(Nc2cccc(CS(N)(=O)=O)c2)ncn1` [LDC000067, reference compound], for which the “p-Ser2 POL-II levels” value in assay [2] is ~ 64 % of control. This compound also returned a half-maximal effective concentration (EC50) in assay [3] of 5000 nM.

For the compound `Cc1sc2c(c1C)C(c1ccc(Cl)cc1)=N[C@@H](CC(=O)OC(C)(C)C)c1nnc(C)n1-2` [JQ1, reference compound], in assay [3] (read-out: anti-proliferative EC50, biologically equivalent concentrations), the EC50 turned out to be 200 nM.

The EC50 is the concentration giving half of the maximal effect.
